Test results published in publication PMC9315039 (Angewandte Chemie (International Ed. in English), 2022).
pEC50, pKi: −log10 of the molar value. Like-named read-outs stand apart in the source and are kept apart here.

Columns and labels:
SIRT5 [1] = target: T1, SIRT5 (Homo sapiens, UniProt Q9NXA8); assay: Continuous SIRT5 enzyme inhibition assay; assay type: biochemical
T1 sequence (Q9NXA8 34-310): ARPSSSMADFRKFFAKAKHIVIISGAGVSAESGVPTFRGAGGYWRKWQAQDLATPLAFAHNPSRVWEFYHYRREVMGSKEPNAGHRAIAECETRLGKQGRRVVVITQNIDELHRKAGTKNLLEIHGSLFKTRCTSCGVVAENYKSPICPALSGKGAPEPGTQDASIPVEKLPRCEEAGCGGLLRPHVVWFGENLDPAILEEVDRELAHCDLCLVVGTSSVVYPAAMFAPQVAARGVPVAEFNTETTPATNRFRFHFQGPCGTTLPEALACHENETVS
Outline: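 Continuous trypsin-coupled progression-curve assay with SIRT5 80 nM, NAD⁺ 500 μM, Ac-LGKglu-AMC 40 μM and trypsin 1.70 ng×μL⁻¹, run at several inhibitor concentrations. k_obs was plotted against inhibitor concentration and fitted to slow-binding mechanism A or B, giving Ki and rate constants.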

SIRT5 in HEK293T cells = target: T2, SIRT5 in HEK293T cells (Homo sapiens, UniProt Q9NXA8); assay: Isothermal dose-response cellular thermal shift assay; assay type: cell-based
T2 sequence (Q9NXA8 37-310): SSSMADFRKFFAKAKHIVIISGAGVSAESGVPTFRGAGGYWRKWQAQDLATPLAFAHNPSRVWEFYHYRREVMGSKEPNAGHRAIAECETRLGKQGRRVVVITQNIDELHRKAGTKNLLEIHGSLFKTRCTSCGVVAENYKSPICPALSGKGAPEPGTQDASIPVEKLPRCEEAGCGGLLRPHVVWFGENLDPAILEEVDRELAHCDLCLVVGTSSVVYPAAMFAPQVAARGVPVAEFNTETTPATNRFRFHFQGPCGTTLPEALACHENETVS
Outline: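 ITDRF-CETSA in HEK293T cells. Cells were treated 2 h with test compound at 2.6 nM–10 μM, with a reference inhibitor at 10 μM as internal control. Samples were heated at 52 °C and soluble SIRT5 was detected by immunoblot. EC50 came from fitted dose-response curves (n≥2), and EC50s of masked/unmasked pairs were compared.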

SIRT5 [2] = target: T1, SIRT5; assay: End-point SIRT5 deglutarylase inhibition assay; assay type: biochemical; details: Figure 1A; inhibitor 100 μM; NI = no inhibition
Outline: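 End-point deglutarylase assay using recombinant SIRT5 (150 nM) with Ac-LGKglut-AMC substrate (50 μM). Results are given as IC50 from dose-response curves (mean ± SD) or as %-inhibition at stated concentrations. Each value comes from at least two individual assays run in duplicate.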

[3] = system: SIRT5 activity in HeLa cells; assay: Live cell imaging of SIRT5 activity; assay type: cell-based; details: 10 μM inhibitor, co-treatment with labeled peptide substrate 250 µM, 6 hours
Outline: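 HeLa cells were co-treated with a dye-labeled succinylated peptide substrate and test compound at 10 μM. Mitochondrial SIRT5 desuccinylation triggers peptide self-assembly, and the resulting fluorescence was read in cells. This was single-concentration only, without dose-response.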

SKM-1 cells = assay: MTT cell viability assay, SKM-1; assay type: cell-based; details: concentrations up to 100 μM
Outline: (§1)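 Viability dose-response in cultured SKM-1, OCI-AML2, MOLM-13 (AML) and HEK293T cells, with concentrations up to 100 μM. GI50 was taken from dose-response curves. Data come from three individual assays performed in duplicate.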

HEK293T cells = assay: MTT cell viability assay, HEK293T; assay type: cell-based, human; details: concentrations up to 100 μM
Outline: as §1

pEC50 (SIRT5 in HEK293T cells) | %-inhibition of SIRT5 deglutarylase activity at 100 μM (SIRT5 [2]) | Ki (SIRT5 [1]) | SMILES | also measured
< 5.00 |  |  | O=C1CC(CCNC(=S)NCCCC[C@H](NS(=O)(=O)c2cccc(F)c2)C(=O)N[C@@H](Cc2c[nH]c3ccccc23)C(=O)NC2CCC2)=NO1 [Compound 22] | pKi (SIRT5 [1]; Ki): ~7.00
 | did not show substantial inhibition |  | CCCCNC(=S)NCCCC[C@H](NS(=O)(=O)c1cccc(F)c1)C(=O)N[C@@H](Cc1c[nH]c2ccccc12)C(=O)NC1CCC1 [Compound 2] | 
5.89 |  | low nanomolar range | O=C(NC1CCC1)[C@H](Cc1c[nH]c2ccccc12)NC(=O)[C@H](CCCCNC(=S)NCCc1nnn[nH]1)NS(=O)(=O)c1cccc(F)c1 [Compound 24] | inhibition of SIRT5 activity in HeLa cells (fluorescence) [3]: inhibition of SIRT5 activity; decrease in viability of SKM-1 cells (SKM-1 cells): None of the acidic compounds 1, 16, and 24 caused substantial decrease in viability; decrease in viability of HEK293T cells (HEK293T cells): None of the acidic compounds 1, 16, and 24 caused substantial decrease in viability
 |  | micromolar range | O=C(CCNC(=S)NCCCC[C@H](NS(=O)(=O)c1cccc(F)c1)C(=O)N[C@@H](Cc1c[nH]c2ccccc12)C(=O)NC1CCC1)NO [Compound 27] | 
 | did not show substantial inhibition |  | O=C(NC1CCC1)[C@H](Cc1c[nH]c2ccccc12)NC(=O)[C@H](CCCCNC(=S)NCCCO)NS(=O)(=O)c1cccc(F)c1 [Compound 3] | 
 |  | micromolar range | NC(=O)CCNC(=S)NCCCC[C@H](NS(=O)(=O)c1cccc(F)c1)C(=O)N[C@@H](Cc1c[nH]c2ccccc12)C(=O)NC1CCC1 [Compound 4] | 
